Measured values reported in article PMC9177960 (Nucleic Acids Research, 2022).

Experiments:
[1] = molecular target: T1, MurR/operator DNA complex (Escherichia coli, UniProt P77245); assay: EMSA of MurR with murR-murQ intergenic region DNA; format: biochemical; settings: for effect on MurR-DNA binding at high concentration: EMSA, 1, 10, 20, 40 mM, effect of GlcNAc-6-P at 40 mM
T1 sequence (P77245 1-285): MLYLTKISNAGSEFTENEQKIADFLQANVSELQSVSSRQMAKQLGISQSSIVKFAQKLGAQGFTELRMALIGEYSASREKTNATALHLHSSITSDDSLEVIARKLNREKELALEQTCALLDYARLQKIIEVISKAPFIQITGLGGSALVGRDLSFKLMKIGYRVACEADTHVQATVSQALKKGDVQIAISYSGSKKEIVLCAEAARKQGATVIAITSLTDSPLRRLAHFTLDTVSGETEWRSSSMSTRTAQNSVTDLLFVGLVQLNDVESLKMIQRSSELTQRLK

[2] = tested on: MurR binding to the operator site; settings: previous studies; cited from earlier work
[3] = molecular target: T2, MurR (Escherichia coli, UniProt P77245); assay: ITC binding between MurR and ligands
T2 sequence (P77245 1-285): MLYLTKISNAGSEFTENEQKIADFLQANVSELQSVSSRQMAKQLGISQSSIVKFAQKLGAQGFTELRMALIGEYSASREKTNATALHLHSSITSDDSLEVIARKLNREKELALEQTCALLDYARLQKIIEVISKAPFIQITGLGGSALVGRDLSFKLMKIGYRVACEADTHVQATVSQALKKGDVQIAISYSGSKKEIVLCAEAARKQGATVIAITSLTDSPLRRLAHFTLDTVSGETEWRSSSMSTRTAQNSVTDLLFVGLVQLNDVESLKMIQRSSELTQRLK
How it was run: (§1)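 MurR (wild type or point mutant) was expressed from pET28a in E. coli BL21(DE3), His6-tag removed with HRV3C, and gel-filtered. Protein at 50 µM in the cell; ligand at 500 µM in the syringe. Both were in 100 mM NaCl, 10 mM Tris-HCl pH 7.5, 1 mM DTT. Run at 25 °C, stirring 750 rpm, 120 s between injections. Data background-subtracted to give association constants; triplicate runs.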

[4] = tested on: mutant MurR proteins/promoter DNA complexes; assay: EMSA of mutant MurR proteins with promoter DNA; format: biochemical, Escherichia coli; settings: all MurR proteins (WT and mutants) at the tested concentrations
[5] = tested on: mutant MurR proteins; assay: ITC binding of GlcNAc-6-P to mutant MurR proteins; design: species or system Escherichia coli; settings: mutant proteins of Supplementary Figure S14A and B
How it was run: as §1

[6] = tested on: MurR-controlled eGFP expression (pUC19-murR-eGFP); assay: CFPS eGFP fluorescent quantitation assay, WT MurR; format: biochemical, Escherichia coli; settings: plasmid 5.8 nM, protein 1:100 molar ratio, different ligand concentrations
How it was run: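 Reporter plasmid: T7 promoter, RBS, eGFP coding sequence and the murQ–murR intergenic region. MurR proteins were expressed in E. coli BL21(DE3) with an N-terminal His6 tag, which was cleaved off by HRV3C protease, then purified by size exclusion. In cell-free protein synthesis, 5.8 nM plasmid was mixed with protein at a 1:100 plasmid:protein molar ratio and graded MurNAc-6-P or GlcNAc-6-P. eGFP fluorescence was read on a real-time PCR instrument, in triplicate.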

[7] = molecular target: the molecule itself; assay: SEC + AUC
[8] = molecular target: the molecule itself; assay: crystal structure

With `O=S(=O)([O-])[O-].[Na+].[Na+]` [sodium sulfate] the “effect on MurR-DNA binding at high concentration” value [1] was “not affected”.

In the case of `CC(=O)N[C@H]1C(O)O[C@H](CO)[C@@H](O)[C@@H]1O[C@H](C)C(=O)N[C@@H](C)C(=O)N[C@H](CCC(=O)O)C(N)=O` (mixture of isomers) [muramyl dipeptide], the “effect on MurR binding to the operator” value [2] is listed as “no effect”.

In the case of `CC(=O)N[C@@H]1[C@@H](O)[C@H](O)[C@@H](CO)O[C@H]1O` [GlcNAc, N-acetylglucosamine], the “effect on MurR binding to the operator” value [2] is given as “no effect” and the “interaction with MurR in ITC” value ([3]; ligand titrated into WT MurR) is given as “no interaction”.

In the case of `CC(=O)N[C@H]1C(O)O[C@H](COP(=O)(O)O)[C@@H](O)[C@@H]1O` (stereo partly shown) [GlcNAc-6-P, N-acetylglucosamine-6-phosphate], the “sensitivity of MurR/DNA complexes to ligand” value [4] is listed as “insensitive”, the “effect on MurR binding to the operator” value [2] is listed as “no effect” and the “association constant (Ka) values compared with WT MurR” value [5] is listed as “Smaller”. The Kd [3] was 17.6 µM, the “relief of the retardation of DNA migration” value ([1]; EMSA, 200 nM MurR, ligand 1, 10, 100, 1000 μM) was “negligible” and the “effect on MurR-DNA binding at high concentration” value [1] was “a certain portion of the DNA was dissociated from MurR”. The “effect on eGFP fluorescence” value [6] was “made no visible difference”.

B1: full-length MurR (natural protein, Escherichia coli MG1655, UniProt P77245 1-285, looked up)
chain: MLYLTKISNAGSEFTENEQKIADFLQANVSELQSVSSRQMAKQLGISQSSIVKFAQKLGAQGFTELRMALIGEYSASREKTNATALHLHSSITSDDSLEVIARKLNREKELALEQTCALLDYARLQKIIEVISKAPFIQITGLGGSALVGRDLSFKLMKIGYRVACEADTHVQATVSQALKKGDVQIAISYSGSKKEIVLCAEAARKQGATVIAITSLTDSPLRRLAHFTLDTVSGETEWRSSSMSTRTAQNSVTDLLFVGLVQLNDVESLKMIQRSSELTQRLK
For B1, the “stoichiometry N” value [7] was 4.

B2: truncated protein MurRT2 (D95 to K285) (domain or fragment, Escherichia coli MG1655, UniProt P77245 95-285, looked up)
chain: DDSLEVIARKLNREKELALEQTCALLDYARLQKIIEVISKAPFIQITGLGGSALVGRDLSFKLMKIGYRVACEADTHVQATVSQALKKGDVQIAISYSGSKKEIVLCAEAARKQGATVIAITSLTDSPLRRLAHFTLDTVSGETEWRSSSMSTRTAQNSVTDLLFVGLVQLNDVESLKMIQRSSELTQRLK
B2: binds [8].
